Source: ChEMBL document CHEMBL4610112, “Novel Pyrrolopyridone Bromodomain and Extra-Terminal Motif (BET) Inhibitors Effective in Endocrine-Resistant ER+ Breast Cancer with Acquired Resistance to Fulvestrant and Palbociclib” (J Med Chem, 2020)
The source made the active and inactive calls.

How the values were obtained:
MCF7:CFR [1] = assay: Down regulation of NUPR1 gene expression in fulvestrant-resistant human MCF7:CFR cells at 100 nM measured after 24 hrs; format: functional, cell-based
Method in brief: (§1)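 MCF-7:CFR cells were treated with compound at 100 nM or DMSO (0.01%) for 24 h. RNA extracted and RNA-seq performed. Output given as log2 fold change versus vehicle.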

MCF7:CFR [2] = assay: Down regulation of BCL2 gene expression in fulvestrant-resistant human MCF7:CFR cells at 100 nM measured after 24 hrs; format: functional, cell-based; method in brief: as §1
MCF7:CFR [3] = assay: Up regulation of CDKN1B gene expression in fulvestrant-resistant human MCF7:CFR cells at 100 nM measured after 24 hrs; format: functional, cell-based
Method in brief: (§2)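 MCF-7:CFR cells exposed to compound at 100 nM, with DMSO (0.01%) as control, for 24 h. RNA extracted and analysed by RNA-seq. Values are log2-fold changes in gene expression against the vehicle control.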

MCF7:CFR [4] = assay: Down regulation of ERBB3 gene expression in fulvestrant-resistant human MCF7:CFR cells at 100 nM measured after 24 hrs; format: functional, cell-based; method in brief: as §1
MCF7:CFR [5] = assay: Down regulation of ZMYND8 gene expression in fulvestrant-resistant human MCF7:CFR cells at 100 nM measured after 24 hrs; format: functional, cell-based; method in brief: as §1
MCF7:CFR [6] = assay: Growth inhibition of fulvestrant-resistant human MCF7:CFR cells at 1 to 30 nM treated for 3 hrs followed by compound washout and measured after 5 days by Hoechst 33342 dye based imaging analysis; format: functional, cell-based
Method in brief: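 MCF-7:CFR cells grown 2 days in phenol red-free RPMI/10% charcoal-dextran FBS, then seeded at 2000 cells/well. Treated next day; medium replaced with normal growth medium after 3 h. On day 5, cells stained with Hoechst 33342 and counted by imaging. Survival normalized to DMSO (100%) and JQ1 3 μM (0%).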

MCF7:CFR [7] = assay: Down regulation of PARP10 gene expression in fulvestrant-resistant human MCF7:CFR cells at 100 nM measured after 24 hrs; format: functional, cell-based; method in brief: as §1
MCF7:CFR [8] = assay: Down regulation of BCAS1 gene expression in fulvestrant-resistant human MCF7:CFR cells at 100 nM measured after 24 hrs; format: functional, cell-based; method in brief: as §1
MCF7:CFR [9] = assay: Down regulation of CCDC170 gene expression in fulvestrant-resistant human MCF7:CFR cells at 100 nM measured after 24 hrs; format: functional, cell-based; method in brief: as §1
MCF7:CFR [10] = assay: Down regulation of c-MET gene expression in fulvestrant-resistant human MCF7:CFR cells at 100 nM measured after 24 hrs; format: functional, cell-based; method in brief: as §1
Homo sapiens [11] = organism: Homo sapiens; assay: Growth inhibition of tamoxifen-resistant human MCF7:5C cells measured after 5 days by Hoechst 33342 dye based imaging analysis; format: functional
Method in brief: (§3)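 Cells seeded at 2000/well in their maintenance medium, treated once the next day with compound (0.1 nM–10 μM; 0.1% DMSO final). Day 5 Hoechst 33342 staining with imaging count. Survival normalized to DMSO (100%) and JQ1 3 μM (0%). IC50 given as mean ± SEM from at least two passages, each in triplicate.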

MCF7:CFR [12] = assay: Up regulation of RIPK1 gene expression in fulvestrant-resistant human MCF7:CFR cells at 100 nM measured after 24 hrs; format: functional, cell-based
Method in brief: (§4)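 MCF-7:CFR cells (fulvestrant-resistant, kept in 200 nM fulvestrant in phenol red-free stripped RPMI-1640) treated with 100 nM compound or DMSO (0.01%) for 24 h. RNA extracted and RNA-seq performed, expression reported as log2 fold change versus vehicle.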

MCF7:CFR [13] = assay: Down regulation of NRAS gene expression in fulvestrant-resistant human MCF7:CFR cells at 100 nM measured after 24 hrs; format: functional, cell-based; method in brief: as §1
MCF7:CFR [14] = assay: Down regulation of c-MYC gene expression in fulvestrant-resistant human MCF7:CFR cells at 100 nM measured after 24 hrs; format: functional, cell-based; method in brief: as §2
T47D = assay: Growth inhibition of tamoxifen-sensitive human T47D cells measured after 5 days by Hoechst 33342 dye based imaging analysis; format: functional, cell-based; method in brief: as §3
MCF7:TAM1 [15] = assay: Growth inhibition of tamoxifen-resistant human MCF7:TAM1 cells measured after 5 days by Hoechst 33342 dye based imaging analysis; format: functional, cell-based; method in brief: as §3
MCF7:CFR [16] = assay: Up regulation of CASP3 gene expression in fulvestrant-resistant human MCF7:CFR cells at 100 nM measured after 24 hrs; format: functional, cell-based; method in brief: as §4
MCF7:CFR [17] = assay: Down regulation of IGFBP5 gene expression in fulvestrant-resistant human MCF7:CFR cells at 100 nM measured after 24 hrs; format: functional, cell-based; method in brief: as §1
MCF7:CFR [18] = assay: Up regulation of APAF1 gene expression in fulvestrant-resistant human MCF7:CFR cells at 100 nM measured after 24 hrs; format: functional, cell-based; method in brief: as §4
Homo sapiens [19] = organism: Homo sapiens; assay: Growth inhibition of tamoxifen and palbociclib-resistant human MCF7:CPR cells measured after 5 days by Hoechst 33342 dye based imaging analysis; format: functional; method in brief: as §3
MCF7:TAM1 [20] = assay: Antitumor activity against human MCF7:TAM1 cells xenografted in ovariectomized athymic Nude-Foxn1 mouse assessed as tumor growth inhibition at 30 mg/kg/day, po administered via gavage for 4 weeks in presence of fulvestrant; format: functional, organism-based
Method in brief: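 MCF-7:Tam1 tumours established in 4–6 week old female ovariectomized athymic nude mice given daily tamoxifen 1.5 mg/mouse. […] Fulvestrant 1 (mg/mouse)/week sc. Tumour volume measured weekly by calipers as length × width² × π/6.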

MCF7:CFR [21] = assay: Up regulation of CASP9 gene expression in fulvestrant-resistant human MCF7:CFR cells at 100 nM measured after 24 hrs; format: functional, cell-based; method in brief: as §4
MCF7:CFR [22] = assay: Down regulation of ESR1 gene expression in fulvestrant-resistant human MCF7:CFR cells at 100 nM measured after 24 hrs; format: functional, cell-based; method in brief: as §1
MCF7:CFR [23] = assay: Down regulation of KRT83 gene expression in fulvestrant-resistant human MCF7:CFR cells at 100 nM measured after 24 hrs; format: functional, cell-based; method in brief: as §1
MCF7:CFR [24] = assay: Down regulation of HIST1H3B gene expression in fulvestrant-resistant human MCF7:CFR cells at 100 nM measured after 24 hrs; format: functional, cell-based; method in brief: as §1
MCF7:CFR [25] = assay: Down regulation of IFI44L gene expression in fulvestrant-resistant human MCF7:CFR cells at 100 nM measured after 24 hrs; format: functional, cell-based; method in brief: as §1
MCF7:CFR [26] = assay: Down regulation of n-MYC gene expression in fulvestrant-resistant human MCF7:CFR cells at 100 nM measured after 24 hrs; format: functional, cell-based; method in brief: as §2
MCF7:CFR [27] = assay: Down regulation of BCL2L1 gene expression in fulvestrant-resistant human MCF7:CFR cells at 100 nM measured after 24 hrs; format: functional, cell-based; method in brief: as §1
Homo sapiens [28] = organism: Homo sapiens; assay: Growth inhibition of tamoxifen-sensitive human MCF7:WS8 cells measured after 5 days by Hoechst 33342 dye based imaging analysis; format: functional; method in brief: as §3
MCF7:CFR [29] = assay: Down regulation of cyclin-D gene expression in fulvestrant-resistant human MCF7:CFR cells at 100 nM measured after 24 hrs; format: functional, cell-based; method in brief: as §2
Homo sapiens [30] = organism: Homo sapiens; assay: Growth inhibition of human T47D:TDG cells harboring ESR1 D538G mutant measured after 5 days by Hoechst 33342 dye based imaging analysis; format: functional; method in brief: as §3
MCF7:CFR [31] = assay: Up regulation of CASP6 gene expression in fulvestrant-resistant human MCF7:CFR cells at 100 nM measured after 24 hrs; format: functional, cell-based; method in brief: as §4
MCF7:CFR [32] = assay: Down regulation of CLEC3A gene expression in fulvestrant-resistant human MCF7:CFR cells at 100 nM measured after 24 hrs; format: functional, cell-based; method in brief: as §1

CCS(=O)(=O)Nc1cc(-c2cn(C)c3c(=O)[nH]ccc23)cc2c1ccn2C(C)(c1ccccn1)c1ccccn1
active: Activity (MCF7:CFR [1]) | Activity (MCF7:CFR [2]) | Activity (MCF7:CFR [3]) | Activity (MCF7:CFR [4]) | Activity (MCF7:CFR [5]) | growth inhibition (GI) (MCF7:CFR [6]) | Activity (MCF7:CFR [7]) | Activity (MCF7:CFR [8]) | Activity (MCF7:CFR [9]) | Activity (MCF7:CFR [10]) | growth inhibition (GI) (Homo sapiens [11]) Dose-dependent effect | Activity (MCF7:CFR [12]) | Activity (MCF7:CFR [13]) | Activity (MCF7:CFR [14]) | growth inhibition (GI) (T47D) Dose-dependent effect | growth inhibition (GI) (MCF7:TAM1 [15]) Dose-dependent effect | Activity (MCF7:CFR [16]) | Activity (MCF7:CFR [17]) | Activity (MCF7:CFR [18]) | growth inhibition (GI) (Homo sapiens [19]) Dose-dependent effect | TGI (MCF7:TAM1 [20]) | Activity (MCF7:CFR [21]) | Activity (MCF7:CFR [22]) | Activity (MCF7:CFR [23]) | Activity (MCF7:CFR [24]) | Activity (MCF7:CFR [25]) | Activity (MCF7:CFR [26]) | Activity (MCF7:CFR [27]) | growth inhibition (GI) (Homo sapiens [28]) Dose-dependent effect | Activity (MCF7:CFR [29]) | growth inhibition (GI) (Homo sapiens [30]) Dose-dependent effect | Activity (MCF7:CFR [31]) | Activity (MCF7:CFR [32])
